Laboratory results as given in ChEMBL document CHEMBL4513216, “Probing the Open Global Health Chemical Diversity Library for Multistage-Active Starting Points for Next-Generation Antimalarials” (ACS Infect Dis, 2020).

assay: Toxicity liver stage against HepG2, at 10uM; assay type: cell-based; design: test concentration 10 uM, cell line HepG2-A16-CD81EGFP; conditions: human, HepG2-A16-CD81EGFP cells; read-out: INHIBITION
How it was run: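 Uninfected HepG2-A16-CD81EGFP cells, 3 × 10^3 per well, 1536-well, plated on prespotted compound at 10 μM final, parasite-free screening media added to match infected plates; puromycin 10 μM positive, DMSO 0.5% negative; run in parallel with 48 h PbLuc assay at 37 °C, 5% CO2; viability by CellTiter-Glo luminescence, normalized to controls.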

Compound | cytotoxicity at 10 µM [%]
c1ccc(-c2cc(CN3CCC(c4ccn[nH]4)CC3)on2)cc1 | 7.98
CC(C)CC(NC(=O)c1ccn(C)c(=O)c1)c1cccs1 (stereo unspecified) | 1.67
Cc1ncc2c(n1)CN(CC(=O)N1CCc3sccc3C1)CC2 | 4.68
O=C(CO[C@@H]1CC[C@H]2[C@H]1OCCN2c1ncccn1)N1CCCC1 | -7.58
Cc1ccccc1C(C)NC(=O)CN1CCN(Cc2cccs2)CC1 (stereo unspecified) | 48.9
CN1CCCN(S(=O)(=O)c2cccc(C(=O)N3CCCCCC3)c2)CC1 | -5.9
O=C(Nc1ccccn1)N(CCO)Cc1ccccc1Br | -14.4
CC(C)n1cc(CN2CCCN(C(=O)c3cccnc3O)CC2)cn1 | 4.29
O=C(Nc1ccc(F)cc1)C1CNCCN1C(=O)CC1CCCCC1 (stereo unspecified) | 7.01
Cc1ccc(-c2cc(CN3CCCC(Cn4cncn4)C3)on2)cc1 (stereo unspecified) | -11.8
Cn1cc(-c2cnc3n2CCC32CCN(S(=O)(=O)C3CC3)CC2)cn1 | -139
O=S(=O)(NCCN1CC=CC1)c1cncc(Cl)c1 | -2.42
Cn1cccc1C(=O)NCc1cnc2n1CCN(CC1CCOCC1)C2 | -105
COc1ccc(-c2nccn2CCN2CCCCC2)c(OC)c1OC | 4.74
Cc1cccc(OCc2nnc(SCC3CCCN(C)C3)o2)c1 (stereo unspecified) | -2.8
CCc1n[nH]c(C2CN(C(=O)CCOCC(F)(F)F)CCO2)n1 (stereo unspecified) | 10.4
CCOc1ncccc1NC(=O)NC1CCN(C(=O)C2CC2)CC1 | -13.6
Cc1ccc(C(=O)CCC(=O)N2CCC(c3nncn3C)CC2)cc1 | -9.86
CN(Cc1ccsc1)C(=O)Nc1ccc(S(=O)(=O)N(C)C)cc1 | 2.23
CC(=O)N(Cc1noc(C)n1)C1CCN(Cc2ccccn2)C1 (stereo unspecified) | -5.82
CN(CC1CN(CCn2cc(C#N)cn2)CCO1)c1cccnn1 (stereo unspecified) | 1.85
COCCN1CCCc2sc(C(=O)NCC3CCCO3)nc21 (stereo unspecified) | 5.96
COc1cc(C(=O)NCCS(=O)(=O)N(C)C)c2ccccc2n1 | -0.0932

Compound | cytotoxicity at 10 µM [%]
CN(CC1COc2ccccc2O1)C(=O)C1=NN(C)C(=O)CC1 (stereo unspecified) | -52.2
Cc1cccc(-c2nc(N)nc3c2CN(C(=O)c2cc(C)n[nH]2)C3C)c1 (stereo unspecified) | 4.58
CC(=O)NCC(=O)N1Cc2nccn2CC(CN2CCCC2)C1 (stereo unspecified) | 2.34
N#Cc1cnn(C(=O)CCCOc2ccccc2Cl)c1N | -1.34
CN(C)C(=O)CCCNc1ncc2c(n1)CCN2c1ccccc1 | 2.29
CCS(=O)(=O)N1CCCC2(COCCN(c3cnccn3)C2)C1 (stereo unspecified) | 10.2
O=C(c1cc2c([nH]c1=O)CCC2)N1CCCC1c1cccnc1 (stereo unspecified) | -5.79
CS(=O)(=O)NC1CCCN(c2ccc(C#N)cn2)C1 (stereo unspecified) | -12.7
CC(C)c1cc(NC(=O)CN2CCC(N3CCCCC3)CC2)on1 | -9.68
Cn1ccnc1CN1CCC(CCCc2ccccn2)(C(N)=O)CC1 | -1.31
Cc1cc(C)c(CNC(=O)N2CCC(N3CCCC3)CC2)c(=O)[nH]1 | -3.52
CCc1nc(CN2CCCN(C(=O)CC(C)OC)CC2)cs1 (stereo unspecified) | -24.7
Cn1ccnc1CN1CC2(CCN(Cc3ccncc3)C2)C1 | -5.76
COCCN(CCC#N)Cn1cc(Cl)cn1 | 4.68
CC(C)N(C)CCC(=O)N1CCCC(c2ccc(C(=O)O)cc2)C1 (stereo unspecified) | -4.1
CCc1cc(NC2CCS(=O)(=O)C2)nc(N2CCCCC2)n1 (stereo unspecified) | -3.15
CC(C(=O)Nc1ccnn1C(C)C)N1CCN(Cc2ccccc2)CC1 (stereo unspecified) | -7.55
Cc1cc(-n2c(C)cn(CN(C)C3CCS(=O)(=O)C3)c2=O)no1 (stereo unspecified) | -0.872
CCNC(=O)C1CCN(c2cc(-c3ccccc3)nc3cc(C)nn23)C1 (stereo unspecified) | -2.97
c1ccc2c(N3CCCCC3Cn3cccn3)ncnc2c1 (stereo unspecified) | -5.33
CN1[C@@H](c2ccccc2)[C@@H](C(=O)NCc2ccncc2)C[C@@]1(C)C(=O)O | -40.6
Cc1ccc(C(O)CNC(=O)NCc2csc(C)n2)cc1 (stereo unspecified) | -5.13
Cc1ccc(-c2n[nH]cc2CN(Cc2nccn2C)C(C)C)cc1C | 2.57

Compound | cytotoxicity at 10 µM [%]
CC1(NC(=O)Cc2csc(-c3cccc(Cl)c3)n2)CCS(=O)(=O)C1 (stereo unspecified) | -3.61
Cc1cc(CN(C)C(=O)Nc2cnc3c(c2)c(C)nn3C)no1 | 3.77
Cc1cc(Nc2cnccn2)cc(C2CCCN2)n1 (stereo unspecified) | 2.54
Cc1noc(CNC(=O)CN(C)c2nc3ccccc3s2)n1 | -2.43
CC(C)(C)c1nnc(CNc2c(F)cccc2-n2cccn2)o1 | -8.25
CCSc1cc(C(=O)NCCc2nnc(-c3ccco3)[nH]2)ccn1 | 6.14
CCOC(C(=O)N1CCn2c(CC)nnc2C1)c1ccccc1 (stereo unspecified) | 4.48
Cc1nn(C(C)C)c(C)c1NC(=O)c1ccc(F)cc1 | -2.27
COc1cccc(CN2CCN(c3noc(C(C)C)n3)CC2)c1F | 2.97
COCCN1C[C@@H]2CN(Cc3ccsc3)CCC[C@]2(C(=O)O)C1 | -10.6
NC(CC1CCCC1)c1ccccc1 (stereo unspecified) | 5.76
CC(C)CC(CNC(=O)NCc1cc[nH]n1)N1CCOCC1 (stereo unspecified) | -12.6
COc1ccccc1C(O)Cn1cc(C(=O)NCc2ccco2)nn1 (stereo unspecified) | -6.03
O=C(Cc1cccs1)NC1(C(=O)NCC2CC2)CCCC1 | 4.19
Cc1cnc(C(=O)N2C[C@H]3CN(Cc4cccnc4)C[C@H]3C2)cn1 | 2.4
CC(=O)NCc1cc2n(n1)CCN(Cc1cccc(CCN)c1)C2 | -19.5
CC(C)C(NC(=O)Nc1cnn(CC(N)=O)c1)c1ccc(Cl)cc1 (stereo unspecified) | 7.51
Cc1ccc(C(=O)NS(=O)(=O)c2ccccc2C)c(=O)[nH]1 | -8.48
CC1=CCN(S(=O)(=O)c2cccc(C(=O)N3CCOCC3)c2)CC1 | 4.9
COc1nc2c(cc1C(=O)NCc1noc(Cc3cccs3)n1)CCC2 | -6.36
CC(=O)N1CCCC1c1ccc(Br)cn1 (stereo unspecified) | 4.29
CCc1ncc(CN2CCCN(CC3CC3)C(C(C)C)C2)cn1 (stereo unspecified) | -6.03
Cc1cccn2cc(CC(=O)N3CCCC(n4cncn4)C3)nc12 (stereo unspecified) | -7.31

Compound | cytotoxicity at 10 µM [%]
Cc1ccc(NC(=O)c2ccc(=O)n(CC(=O)NC3CCCC3)n2)cc1 | -3.63
Oc1nc(C2CC2)nc2c1nnn2C1CCN(Cc2ccoc2)CC1 | 6.01
COc1ccc(C(=O)Nc2cccc(SC)c2)c(OC)n1 | 13.2
CCCC(=O)N1CCC([C@@H]2C[C@H](C(F)(F)F)n3nc(C)cc3N2)CC1 | -16.1
CNC(=O)CC1CC2(CCNCC2)c2cc(F)ccc21 (stereo unspecified) | -107
O=C(O)c1cc2c(nc1-c1ccsc1)CCN(C(=O)C1CC1)CC2 | 14.4
N#Cc1ccc(NCC(O)c2ccco2)c(C(F)(F)F)c1 (stereo unspecified) | -31.7
O=C(c1cnoc1)N1CCC[C@]2(C[C@@H](OCc3ccccn3)CO2)C1 | -9.47
CC1CN(C)CCN1C(=O)Nc1nc(-c2ccco2)cs1 (stereo unspecified) | -5.02
CC(=O)c1cccc(NC(=O)N2CCCCC2CN2CCCC2=O)c1 (stereo unspecified) | 0.582
COCCCNC(=O)COc1ccccc1C(F)(F)F | 14.7
Cc1nc(C)n(C2CCCN(C(=O)c3ccc(OC(C)C)nc3)C2)n1 (stereo unspecified) | -5.92
CCC1CN(CCC(=O)N(C)C)CCN1CCOC (stereo unspecified) | -6.34
CC(NC(=O)NCCCn1cncn1)c1ccc(C(F)(F)F)cc1 (stereo unspecified) | -7.1
Cc1ccccc1CN1CCCN(CCN2CCOC2=O)CC1 | -7.53
O=C(CNC(=O)c1ccoc1)NC(c1ccc(F)cc1)C(F)(F)F (stereo unspecified) | -2.51
CN(CCc1ccccc1)c1cnn(Cc2ccccn2)c(=O)c1 | -7.03
Cn1cc(C(=O)NCCc2csc(-c3ccccc3)n2)ccc1=O | -6.7
CN(C(=O)c1ccccc1NCC(=O)O)C(C1CC1)C1CC1 | 1.73
CCC(O)CN(CC(=O)NC(=O)NC1CC1)c1ccccc1 (stereo unspecified) | -2.48
CC(=O)Nc1ccc(CNC2CCCSC2)cc1 (stereo unspecified) | -10.5
CCc1ccc(S(=O)(=O)N2CCCC3(CCCN3S(C)(=O)=O)C2)cc1 (stereo unspecified) | -2.98
Cc1cnn(CC2CCCN2C(=O)c2ccc3nnc(C)n3c2)c1 (stereo unspecified) | -8.11

Compound | cytotoxicity at 10 µM [%]
CC(C)c1cc(NCC(O)c2ccc(F)cc2)n2nccc2n1 (stereo unspecified) | 0.255
Cc1cc(N2CCCC(N(C)C)C2)n2nc(C)cc2n1 (stereo unspecified) | -53.5
CS(=O)(=O)N1CCCC(c2cccc(-c3ccccc3F)n2)C1 (stereo unspecified) | -3.81
CC(C)c1nnsc1CNC(=O)C1CCN(C(=O)C2CCCC2)CC1 | 1.05
Cc1n[nH]c(C2CN(C(=O)c3ccnc(C4CC4)n3)CCO2)n1 (stereo unspecified) | 1.85
COc1ccc(OCC2CCCN(Cc3ccncc3)C2)cc1 (stereo unspecified) | -8.44
O=C(Cn1ccc(=O)[nH]c1=O)Nc1ccccc1F | -0.691
Cc1nc(CN(C)C2CCN(Cc3ccno3)C2)no1 (stereo unspecified) | 2.07
N#CCCCS(=O)(=O)NC(=O)c1cccc(Cl)c1F | -2.8
O=C1CN(C(=O)C2CCC3(CC2)CNC(=O)c2ccccc2O3)CCN1 (stereo unspecified) | -11.6
Cc1n[nH]c(C)c1CNc1ccc(-c2nc(C3CC3)no2)cn1 | -24.3
CCNC(=O)CN1CCCC(c2ccc(C(=O)O)cc2)C1 (stereo unspecified) | 8.57
CCNC(=O)CN(CC)C(=O)c1csc(Cc2ccccc2F)n1 | 7.6
CCc1nc(C2CCCN2C(=O)c2csc(NC(C)=O)n2)no1 (stereo unspecified) | -5.12
O=C(COc1ccccc1F)NCCC(O)c1ccoc1 (stereo unspecified) | -13.4
O=C1C(Nc2ncccn2)CCN1c1ccccc1OC(F)F (stereo unspecified) | 2.88
COc1ccc(NC(=O)CCC2CCCN(S(=O)(=O)C3CC3)C2)cc1Cl (stereo unspecified) | 11.3
Cc1cnc(C)c(-c2cc(O)c3c(c2)CN(c2nccs2)CCO3)n1 | 1.08
CCn1cc(CNc2ccc(N(C)CCOC)cn2)cn1 | -8.16
